Assay results collected from several papers.
Each line is one published result; the experiments were not run side by side.
SIGMAR1: Sigma non-opioid intracellular receptor 1 (SIGMAR1, Homo sapiens, UniProt Q99720)
Nectin-4: Nectin-4 (Homo sapiens, UniProt Q96NY8)
PFF0160c E182D: Dihydroorotate dehydrogenase (quinone), mitochondrial (PFF0160c, Plasmodium falciparum, UniProt Q08210, E182D)

| SMILES | target | assay | measurement | value |
| --- | --- | --- | --- | --- |
| Fc1ccc([C@@H]2CCNC[C@H]2COc2ccc3c(c2)OCO3)cc1 | SIGMAR1 | ligand displacement, radioligand | Ki | 365 nM |
| COc1nc(NCC(C)C)nc(Oc2ccc(=O)n(Cc3ccccc3)n2)n1 | Dihydroorotate dehydrogenase (quinone), mitochondrial (PFF0160c, Plasmodium falciparum, UniProt Q08210) | enzyme activity, inhibitor, absorbance | IC50 | 124 nM |
| CCCC[C@@H]1NC(=O)[C@H](Cc2ccc(O)cc2)NC(=O)[C@@H]2CCCN2C(=O)[C@H](CC(N)=O)NC(=O)[C@H](C)NC(=O)[C@H](Cc2ccccc2)NC(=O)[C@@H]2CSCCC(=O)N3CN(CN(C3)C(=O)CCSC[C@H](NC(C)=O)C(=O)N[C@@H](CC(C)(C)C)C(=O)N3CCC[C@H]3C(=O)N[C@@H](CCC(=O)O)C(=O)N[C@H](CCCCNC(=O)CCc3cn(CCOCCOCCOCCN(CCOCCOCCOCCC(=O)N[C@H]4CSCCC(=O)N5CN6CN(C5)C(=O)CCSC[C@H](NC(=O)[C@@H](CC(=O)O)NC(=O)[C@H](Cc5cccc7ccccc57)NC(=O)[C@@H]5CCCN5C4=O)C(=O)N[C@@H](CCSC)C(=O)N[C@@H](CCCCNC(=N)N)C(=O)N[C@@H](CC(=O)O)C(=O)N[C@@H](Cc4c[nH]c5ccccc45)C(=O)N[C@@H](CO)C(=O)N[C@@H]([C@@H](C)O)C(=O)N4CCC[C@H]4C(=O)N4C[C@H](O)C[C@H]4C(=O)N[C@@H](Cc4c[nH]c5ccccc45)C(=O)N[C@H](C(N)=O)CSCCC6=O)CCOCCOCCOCCn4cc(CCC(=O)NCCCC[C@H]5NC(=O)[C@H](CCC(=O)O)NC(=O)[C@@H]6CCCN6C(=O)[C@H](CC(C)(C)C)NC(=O)[C@@H](NC(C)=O)CSCCC(=O)N6CN7CN(C6)C(=O)CCSC[C@H](NC(=O)[C@H](Cc6ccc(O)cc6)NC(=O)[C@@H]6CCCN6C5=O)C(=O)N[C@@H](Cc5ccccc5)C(=O)N[C@@H](C)C(=O)N[C@@H](CC(N)=O)C(=O)N5CCC[C@H]5C(=O)N[C@@H](Cc5ccc(O)cc5)C(=O)N[C@@H](CCCC)C(=O)N[C@H](C(N)=O)CSCCC7=O)nn4)nn3)C(=O)N3CCC[C@H]3C(=O)N[C@@H](Cc3ccc(O)cc3)C(=O)N2)C(=O)CCSC[C@@H](C(N)=O)NC1=O | Nectin-4 | binding, SPR | Kd | 1.9 nM |
| O=C(c1ccc(F)cc1)C1CCN(C2Cc3ccccc3CC2O)CC1 (single isomer, unassigned; (-)) | Vesicular acetylcholine transporter (SLC18A3, Homo sapiens, UniProt Q16572) | ligand displacement, radioligand | Ki | 24.7 nM |
| FC(F)(F)c1ccc2c(c1)N(CCCN1CCN(CCCl)CC1)c1ccccc1S2 | SIGMAR1 | ligand displacement, radioligand | Ki | 580 nM |
| C/C(=C\[N+](=O)[O-])c1ccccc1 | nerA (Agrobacterium radiobacter, UniProt O31246) | binding, absorbance | Kd | 730000 nM |
| Oc1cc(NC[C@H]2CCC[C@@H]2NCc2cc(Br)cc(Br)c2)nc2ccccc12 | PFF0160c E182D | enzyme activity, inhibitor, absorbance | IC50 | > 10000 nM |
| CCCC[C@@H]1NC(=O)[C@H](Cc2ccc(O)cc2)NC(=O)[C@@H]2CCCN2C(=O)[C@H](CC(=O)O)NC(=O)[C@H](C)NC(=O)[C@H](Cc2ccccc2)NC(=O)[C@@H]2CSCCC(=O)N3CN(CN(C3)C(=O)CCSC[C@@H](C(N)=O)NC1=O)C(=O)CCSCCC(=O)N[C@@H](CC(C)(C)C)C(=O)N1CCC[C@H]1C(=O)N[C@@H](CCC(=O)O)C(=O)N[C@H](CCCCNC(=O)CCc1cn(CCOCCOCCOCCN(CCOCCOCCOCCC(=O)N[C@H]3CSCCC(=O)N4CN5CN(C4)C(=O)CCSC[C@H](NC(=O)[C@@H](CC(=O)O)NC(=O)[C@H](Cc4cccc6ccccc46)NC(=O)[C@@H]4CCCN4C3=O)C(=O)N[C@@H](CCSC)C(=O)N[C@@H](CCCCNC(=N)N)C(=O)N[C@@H](CC(=O)O)C(=O)N[C@@H](Cc3c[nH]c4ccccc34)C(=O)N[C@@H](CO)C(=O)N[C@@H]([C@@H](C)O)C(=O)N3CCC[C@H]3C(=O)N3C[C@H](O)C[C@H]3C(=O)N[C@@H](Cc3c[nH]c4ccccc34)C(=O)N[C@H](C(N)=O)CSCCC5=O)CCOCCOCCOCCn3cc(CCC(=O)NCCCC[C@H]4NC(=O)[C@H](CCC(=O)O)NC(=O)[C@@H]5CCCN5C(=O)[C@H](CC(C)(C)C)NC(=O)CCSCCC(=O)N5CN6CN(C5)C(=O)CCSC[C@H](NC(=O)[C@H](Cc5ccc(O)cc5)NC(=O)[C@@H]5CCCN5C4=O)C(=O)N[C@@H](Cc4ccccc4)C(=O)N[C@@H](C)C(=O)N[C@@H](CC(=O)O)C(=O)N4CCC[C@H]4C(=O)N[C@@H](Cc4ccc(O)cc4)C(=O)N[C@@H](CCCC)C(=O)N[C@H](C(N)=O)CSCCC6=O)nn3)nn1)C(=O)N1CCC[C@H]1C(=O)N[C@@H](Cc1ccc(O)cc1)C(=O)N2 | Nectin-4 | binding, SPR | Kd | 2.3 nM |
| Cc1cccc(C(=O)N2CCN(Cc3cccc(NC(=O)c4cccs4)c3)CC2)c1 | PFF0160c E182D | enzyme activity, inhibitor, absorbance | IC50 | 6610 nM |
| CCCC[C@@H]1NC(=O)[C@H](Cc2ccc(O)cc2)NC(=O)[C@@H]2CCCN2C(=O)[C@H](CC(=O)O)NC(=O)[C@H](C)NC(=O)[C@H](Cc2ccccc2)NC(=O)[C@@H]2CSCCC(=O)N3CN(CN(C3)C(=O)CCSC[C@H](NC(C)=O)C(=O)N[C@@H](CC(C)(C)C)C(=O)N[C@@H](CCC(=O)O)C(=O)N[C@@H](CCC(=O)O)C(=O)N[C@H](CCCCNC(=O)CCc3cn(CCOCCOCCOCCOCCOCCC(=O)N[C@H]4CSCCC(=O)N5CN6CN(C5)C(=O)CCSC[C@H](NC(=O)[C@@H](CC(=O)O)NC(=O)[C@H](Cc5cccc7ccccc57)NC(=O)[C@@H]5CCCN5C4=O)C(=O)N[C@@H](CCSC)C(=O)N[C@@H](CCCCNC(=N)N)C(=O)N[C@@H](CC(=O)O)C(=O)N[C@@H](Cc4c[nH]c5ccccc45)C(=O)N[C@@H](CO)C(=O)N[C@@H]([C@@H](C)O)C(=O)N4CCC[C@H]4C(=O)N4C[C@H](O)C[C@H]4C(=O)N[C@@H](Cc4c[nH]c5ccccc45)C(=O)N[C@H](C(N)=O)CSCCC6=O)nn3)C(=O)N3CCC[C@H]3C(=O)N[C@@H](Cc3ccc(O)cc3)C(=O)N2)C(=O)CCSC[C@@H](C(N)=O)NC1=O | Nectin-4 | binding, SPR | Kd | 1.7 nM |
| Cc1cc2c(s1)Nc1ccccc1N=C2N1CCN(C)CC1 | SIGMAR1 | ligand displacement, radioligand | Ki | > 10000 nM |
| CCCC[C@@H]1NC(=O)[C@H](Cc2ccc(O)cc2)NC(=O)[C@@H]2CCCN2C(=O)[C@H](CCC(=O)O)NC(=O)[C@H](C)NC(=O)[C@H](Cc2ccccc2)NC(=O)[C@@H]2CSCCC(=O)N3CN(CN(C3)C(=O)CCSC[C@H](NC(C)=O)C(=O)N[C@@H](CC(C)(C)C)C(=O)N3CCC[C@H]3C(=O)N[C@@H](CCC(=O)O)C(=O)N[C@H](CCCCNC(=O)CCc3cn(CCOCCOCCOCCOCCOCCC(=O)N[C@H]4CSCCC(=O)N5CN6CN(C5)C(=O)CCSC[C@H](NC(=O)[C@@H](CC(=O)O)NC(=O)[C@H](Cc5cccc7ccccc57)NC(=O)[C@@H]5CCCN5C4=O)C(=O)N[C@@H](CCSC)C(=O)N[C@@H](CCCCNC(=N)N)C(=O)N[C@@H](CC(=O)O)C(=O)N[C@@H](Cc4c[nH]c5ccccc45)C(=O)N[C@@H](CO)C(=O)N[C@@H]([C@@H](C)O)C(=O)N4CCC[C@H]4C(=O)N4C[C@H](O)C[C@H]4C(=O)N[C@@H](Cc4c[nH]c5ccccc45)C(=O)N[C@H](C(N)=O)CSCCC6=O)nn3)C(=O)N3CCC[C@H]3C(=O)N[C@@H](Cc3ccc(O)cc3)C(=O)N2)C(=O)CCSC[C@@H](C(N)=O)NC1=O | Nectin-4 | binding, SPR | Kd | 2.5 nM |
| CCc1nc2nc(C)cc(Nc3cc(C)cc(C)c3)n2n1 | PFF0160c E182D | enzyme activity, inhibitor, absorbance | IC50 | 8560 nM |
| CN(C)CC[C@@H](c1ccc(Cl)cc1)c1ccccn1 | SIGMAR1 | ligand displacement, radioligand | Ki | 1990 nM |
| N[C@@H](C[C@]1(C(=O)O)C[C@H]2OC[C@@H](O)[C@@H](O)[C@H]2O1)C(=O)O | Glutamate receptor ionotropic, kainate 2 (Grik2, Rattus norvegicus, UniProt P42260, A518T) | ligand displacement, radioligand | Ki | 61 nM |
